The target in data set [1] is Mast/stem cell growth factor receptor Kit (Homo sapiens, UniProt P10721). As to the kind of experiment: Inhibition of recombinant Kit by TR-FRET assay. In short, it runs like this: (§1)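 Recombinant tyrosine kinase incubated with test compound and substrate peptide/ATP for 90 min at 30 °C; enzyme amount, ATP level, substrate and cation vary by kinase. Reaction stopped, then TR-FRET reagent with europium-labelled anti-phospho-substrate antibody added for 5 min at room temperature; substrate phosphorylation read as time-resolved fluorescence.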
A general note: Time-resolved FRET reads energy transfer from a long-lived donor to a nearby acceptor.

Data set [2] is described as follows: Solubility in fasted state simulated intestinal fluid. Format: physicochemical.
A further data set concerns T47D. As to the kind of experiment: Cytotoxicity against human T47D cells after 96 hrs by WST8 assay. On the technique in general: Formazan colour is commonly taken as a measure of viable cells.
In a further data set the test system is MKN-45. As to the kind of experiment: Cytotoxicity against human MKN45 cells after 96 hrs by WST8 assay. Format: functional, cell-based. To be noted: MKN-45, 96 h. In short, it runs like this: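 Tumour cells exposed to a range of compound concentrations for 96 h; cytotoxicity read with WST-8 cell counting kit.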
The target of data set [3] is RAC-alpha serine/threonine-protein kinase (Homo sapiens, UniProt P31749). As to the kind of experiment: Inhibition of recombinant AKT1 by IMAP assay. In short, it runs like this:
(§2)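 Recombinant enzyme mixed with test compound and substrate peptide/ATP solution, incubated 90 min at 30 °C; enzyme quantity, ATP, substrate and cation set per kinase. IMAP reagent then added for 5 min at room temperature, and peptide phosphorylation quantified by fluorescence polarization.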

The next data set relates to CAPAN-1. As to the kind of experiment: Cytotoxicity against human Capan1 cells after 96 hrs by WST8 assay. To be noted: CAPAN-1, 96 h.
Data set [4] concerns HUVEC. As to the kind of experiment: Inhibition of HGF-induced proliferation of HUVEC after 96 hrs by WST8 assay. To be noted: Homo sapiens.
For data set [5], the target named is Protein kinase C alpha type (Homo sapiens, UniProt P17252). As to the kind of experiment: Inhibition of recombinant PKCalpha by IMAP assay. In short, it runs like this:
as §2

For data set [6], the target named is T1, Receptor-type tyrosine-protein kinase FLT3 (Homo sapiens, UniProt P36888).
T1 sequence (P36888 whole entry): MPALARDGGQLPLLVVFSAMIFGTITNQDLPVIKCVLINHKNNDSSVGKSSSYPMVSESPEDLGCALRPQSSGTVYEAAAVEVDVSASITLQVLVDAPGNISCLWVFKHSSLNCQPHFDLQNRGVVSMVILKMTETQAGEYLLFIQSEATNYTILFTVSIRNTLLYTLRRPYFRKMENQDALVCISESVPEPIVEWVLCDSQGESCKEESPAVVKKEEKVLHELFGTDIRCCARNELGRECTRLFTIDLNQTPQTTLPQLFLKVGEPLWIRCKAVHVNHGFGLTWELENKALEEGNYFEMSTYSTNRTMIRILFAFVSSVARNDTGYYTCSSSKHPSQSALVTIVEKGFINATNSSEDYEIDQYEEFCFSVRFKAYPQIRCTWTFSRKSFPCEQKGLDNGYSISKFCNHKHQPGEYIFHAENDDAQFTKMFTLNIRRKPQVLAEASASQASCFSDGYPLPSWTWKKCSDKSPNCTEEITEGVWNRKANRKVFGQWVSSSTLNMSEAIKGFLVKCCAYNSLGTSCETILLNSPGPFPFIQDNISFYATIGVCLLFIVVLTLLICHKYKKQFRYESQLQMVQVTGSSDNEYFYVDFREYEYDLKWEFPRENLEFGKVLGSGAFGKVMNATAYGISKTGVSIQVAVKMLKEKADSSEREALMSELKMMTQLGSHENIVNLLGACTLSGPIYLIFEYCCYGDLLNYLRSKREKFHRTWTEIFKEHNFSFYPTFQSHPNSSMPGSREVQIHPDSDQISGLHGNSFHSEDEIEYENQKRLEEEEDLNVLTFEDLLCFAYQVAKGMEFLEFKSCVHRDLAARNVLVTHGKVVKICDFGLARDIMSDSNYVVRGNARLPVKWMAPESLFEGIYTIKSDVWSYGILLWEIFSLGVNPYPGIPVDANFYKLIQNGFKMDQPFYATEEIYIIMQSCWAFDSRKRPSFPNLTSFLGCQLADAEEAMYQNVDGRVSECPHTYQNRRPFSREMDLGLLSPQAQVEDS
As to the kind of experiment: Inhibition of recombinant Flt3 by TR-FRET assay. The method, boiled down:
as §1

For data set [7], the target named is Protein kinase C beta type (Homo sapiens, UniProt P05771). As to the kind of experiment: Inhibition of recombinant PKCbeta1 by IMAP assay. The method, boiled down:
as §2

The target of data set [8] is Cyclin-dependent kinase 1 (Homo sapiens, UniProt P06493). As to the kind of experiment: Inhibition of recombinant CDK1 by IMAP assay. The method, boiled down:
as §2

A further data set addresses Ephrin type-A receptor 2 (Homo sapiens, UniProt P29317). As to the kind of experiment: Inhibition of recombinant EphA2 by TR-FRET assay. In short, it runs like this:
as §1

The subject of data set [9] is HUVEC. As to the kind of experiment: Inhibition of ECGS-induced proliferation of HUVEC after 96 hrs by WST8 assay. To be noted: Homo sapiens.
The test system of the next data set is CWR22R. As to the kind of experiment: Cytotoxicity against human 22Rv1 cells after 96 hrs by WST8 assay. To be noted: 22Rv1, 96 h.
Data set [10] has as its target Cyclin-dependent kinase 2 (Homo sapiens, UniProt P24941). As to the kind of experiment: Inhibition of recombinant CDK2 by IMAP assay. The method, boiled down:
as §2

The next data set addresses T2, Aurora kinase A (Homo sapiens, UniProt O14965).
T2 sequence (O14965 whole entry): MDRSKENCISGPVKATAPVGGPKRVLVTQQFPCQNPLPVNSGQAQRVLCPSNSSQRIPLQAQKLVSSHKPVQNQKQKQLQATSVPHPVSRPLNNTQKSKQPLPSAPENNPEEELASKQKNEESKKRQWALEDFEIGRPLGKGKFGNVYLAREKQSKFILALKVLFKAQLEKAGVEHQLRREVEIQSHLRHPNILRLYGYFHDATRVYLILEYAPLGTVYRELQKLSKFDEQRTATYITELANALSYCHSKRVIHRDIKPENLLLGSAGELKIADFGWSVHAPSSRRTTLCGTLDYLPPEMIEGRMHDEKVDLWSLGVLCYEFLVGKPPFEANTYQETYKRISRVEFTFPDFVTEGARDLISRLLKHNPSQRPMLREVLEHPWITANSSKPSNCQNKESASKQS
As to the kind of experiment: Inhibition of recombinant Aurora A by IMAP assay. The method, boiled down:
as §2

For the next data set, the system named is MCF7. As to the kind of experiment: Cytotoxicity against human MCF7 cells after 96 hrs by WST8 assay. To be noted: MCF7, 96 h.
In a further data set the target is Insulin receptor (Homo sapiens, UniProt P06213). As to the kind of experiment: Inhibition of recombinant InsR by TR-FRET assay.
The target of data set [11] is Fibroblast growth factor receptor 2 (Homo sapiens, UniProt P21802). As to the kind of experiment: Inhibition of recombinant FGFR2 by TR-FRET assay. In short, it runs like this:
as §1

In data set [12] the target is Tyrosine-protein kinase Fyn (Homo sapiens, UniProt P06241). As to the kind of experiment: Inhibition of recombinant Fyn by TR-FRET assay. In short, it runs like this:
as §1

Data set [13] has as its system HUVEC. As to the kind of experiment: Inhibition of VEGF-induced proliferation of HUVEC after 96 hrs by WST8 assay. To be noted: Homo sapiens.
The next data set relates to NCI-H460. As to the kind of experiment: Cytotoxicity against human NCI-H460 cells after 96 hrs by WST8 assay. To be noted: NCI-H460, 96 h.
A further data set relates to HCT-116. As to the kind of experiment: Cytotoxicity against human HCT116 cells after 96 hrs by WST8 assay. To be noted: HCT-116, 96 h.
A further data set relates to PC-3. As to the kind of experiment: Cytotoxicity against human PC3 cells after 96 hrs by WST8 assay. To be noted: PC-3, 96 h.

In brackets after ≈: the same amount, converted by molar mass.

This is an account of results in ChEMBL document CHEMBL1156877, “Discovery of 6-benzyloxyquinolines as c-Met selective kinase inhibitors” (Bioorg Med Chem Lett, 2010).

Chain of Cyclin-dependent kinase 1 (P06493 whole entry): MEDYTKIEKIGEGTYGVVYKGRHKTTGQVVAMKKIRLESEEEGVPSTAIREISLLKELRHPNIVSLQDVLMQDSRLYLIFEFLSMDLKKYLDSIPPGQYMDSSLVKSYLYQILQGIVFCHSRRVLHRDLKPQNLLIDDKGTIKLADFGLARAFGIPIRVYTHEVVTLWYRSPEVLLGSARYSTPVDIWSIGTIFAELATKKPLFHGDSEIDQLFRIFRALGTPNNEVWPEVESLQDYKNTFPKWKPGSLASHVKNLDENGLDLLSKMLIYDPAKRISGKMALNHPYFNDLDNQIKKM
Chain of Tyrosine-protein kinase Fyn (P06241 whole entry): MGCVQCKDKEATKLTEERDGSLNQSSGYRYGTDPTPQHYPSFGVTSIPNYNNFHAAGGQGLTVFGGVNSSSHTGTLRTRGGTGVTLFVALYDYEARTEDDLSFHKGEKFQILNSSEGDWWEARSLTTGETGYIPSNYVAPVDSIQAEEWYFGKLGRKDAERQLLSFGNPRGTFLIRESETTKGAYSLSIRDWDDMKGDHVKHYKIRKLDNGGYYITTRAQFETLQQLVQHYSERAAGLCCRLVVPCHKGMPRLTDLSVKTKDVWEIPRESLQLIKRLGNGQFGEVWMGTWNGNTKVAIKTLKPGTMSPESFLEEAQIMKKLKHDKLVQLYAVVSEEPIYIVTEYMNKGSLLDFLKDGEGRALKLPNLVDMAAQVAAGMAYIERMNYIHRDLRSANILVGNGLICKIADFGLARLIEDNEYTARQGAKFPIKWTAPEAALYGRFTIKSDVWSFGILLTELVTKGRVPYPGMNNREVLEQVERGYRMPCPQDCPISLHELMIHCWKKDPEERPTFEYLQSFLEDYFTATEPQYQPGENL
Chain of RAC-alpha serine/threonine-protein kinase (P31749 whole entry): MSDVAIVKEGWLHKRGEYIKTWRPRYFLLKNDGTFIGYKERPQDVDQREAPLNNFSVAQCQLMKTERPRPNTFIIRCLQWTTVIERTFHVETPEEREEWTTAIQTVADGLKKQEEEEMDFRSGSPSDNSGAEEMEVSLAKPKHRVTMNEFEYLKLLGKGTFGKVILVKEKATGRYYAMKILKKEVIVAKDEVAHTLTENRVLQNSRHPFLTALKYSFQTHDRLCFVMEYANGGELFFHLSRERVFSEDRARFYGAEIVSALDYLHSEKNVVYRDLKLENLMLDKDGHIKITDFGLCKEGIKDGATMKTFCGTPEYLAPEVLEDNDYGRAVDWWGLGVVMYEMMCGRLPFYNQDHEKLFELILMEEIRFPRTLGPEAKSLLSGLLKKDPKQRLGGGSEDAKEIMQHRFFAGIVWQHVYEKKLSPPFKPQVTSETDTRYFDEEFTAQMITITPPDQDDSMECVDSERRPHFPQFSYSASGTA
Chain of Ephrin type-A receptor 2 (P29317 whole entry): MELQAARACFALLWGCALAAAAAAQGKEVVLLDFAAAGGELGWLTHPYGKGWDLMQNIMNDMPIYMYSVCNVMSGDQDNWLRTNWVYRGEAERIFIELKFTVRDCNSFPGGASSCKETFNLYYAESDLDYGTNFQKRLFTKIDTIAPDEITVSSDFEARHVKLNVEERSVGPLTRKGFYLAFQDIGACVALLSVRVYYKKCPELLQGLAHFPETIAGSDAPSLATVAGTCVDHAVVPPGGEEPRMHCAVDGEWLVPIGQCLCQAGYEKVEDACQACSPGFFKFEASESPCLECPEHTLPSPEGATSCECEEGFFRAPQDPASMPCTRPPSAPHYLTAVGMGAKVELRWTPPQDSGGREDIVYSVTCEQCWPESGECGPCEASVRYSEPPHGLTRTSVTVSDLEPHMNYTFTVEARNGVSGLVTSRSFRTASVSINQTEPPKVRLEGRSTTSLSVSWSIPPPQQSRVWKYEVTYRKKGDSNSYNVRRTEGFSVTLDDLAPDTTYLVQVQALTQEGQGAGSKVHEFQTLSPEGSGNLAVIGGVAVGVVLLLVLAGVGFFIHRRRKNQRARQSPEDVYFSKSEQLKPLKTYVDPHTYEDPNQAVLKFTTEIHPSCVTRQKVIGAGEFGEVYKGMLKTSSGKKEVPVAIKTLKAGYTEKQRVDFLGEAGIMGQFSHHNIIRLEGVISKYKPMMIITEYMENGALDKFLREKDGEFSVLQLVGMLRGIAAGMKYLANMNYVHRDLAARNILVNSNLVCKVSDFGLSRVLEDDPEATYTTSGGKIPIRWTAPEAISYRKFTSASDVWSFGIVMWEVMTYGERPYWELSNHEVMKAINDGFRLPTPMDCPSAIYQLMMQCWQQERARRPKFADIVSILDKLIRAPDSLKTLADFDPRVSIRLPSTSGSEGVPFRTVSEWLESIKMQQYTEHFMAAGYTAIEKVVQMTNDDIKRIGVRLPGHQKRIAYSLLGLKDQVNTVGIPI
Chain of Protein kinase C beta type (P05771 whole entry): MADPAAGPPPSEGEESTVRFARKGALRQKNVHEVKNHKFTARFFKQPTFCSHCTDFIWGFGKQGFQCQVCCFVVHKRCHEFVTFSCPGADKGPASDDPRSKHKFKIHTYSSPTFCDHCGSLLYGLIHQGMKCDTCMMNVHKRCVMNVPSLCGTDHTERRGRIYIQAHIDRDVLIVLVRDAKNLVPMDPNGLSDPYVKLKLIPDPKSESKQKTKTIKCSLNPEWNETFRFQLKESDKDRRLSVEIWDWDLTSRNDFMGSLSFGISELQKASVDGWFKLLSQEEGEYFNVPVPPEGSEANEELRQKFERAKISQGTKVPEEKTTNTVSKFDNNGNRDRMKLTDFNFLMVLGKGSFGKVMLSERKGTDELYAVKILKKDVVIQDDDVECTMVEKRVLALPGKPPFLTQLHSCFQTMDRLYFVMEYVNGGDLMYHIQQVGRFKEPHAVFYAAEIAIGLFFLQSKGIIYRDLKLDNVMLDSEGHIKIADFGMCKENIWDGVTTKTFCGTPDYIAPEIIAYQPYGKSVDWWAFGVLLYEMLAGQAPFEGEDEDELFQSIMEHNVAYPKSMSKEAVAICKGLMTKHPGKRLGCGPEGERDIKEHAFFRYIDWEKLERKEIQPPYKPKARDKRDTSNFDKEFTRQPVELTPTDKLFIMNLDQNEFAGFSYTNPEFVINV
Chain of Fibroblast growth factor receptor 2 (P21802 whole entry): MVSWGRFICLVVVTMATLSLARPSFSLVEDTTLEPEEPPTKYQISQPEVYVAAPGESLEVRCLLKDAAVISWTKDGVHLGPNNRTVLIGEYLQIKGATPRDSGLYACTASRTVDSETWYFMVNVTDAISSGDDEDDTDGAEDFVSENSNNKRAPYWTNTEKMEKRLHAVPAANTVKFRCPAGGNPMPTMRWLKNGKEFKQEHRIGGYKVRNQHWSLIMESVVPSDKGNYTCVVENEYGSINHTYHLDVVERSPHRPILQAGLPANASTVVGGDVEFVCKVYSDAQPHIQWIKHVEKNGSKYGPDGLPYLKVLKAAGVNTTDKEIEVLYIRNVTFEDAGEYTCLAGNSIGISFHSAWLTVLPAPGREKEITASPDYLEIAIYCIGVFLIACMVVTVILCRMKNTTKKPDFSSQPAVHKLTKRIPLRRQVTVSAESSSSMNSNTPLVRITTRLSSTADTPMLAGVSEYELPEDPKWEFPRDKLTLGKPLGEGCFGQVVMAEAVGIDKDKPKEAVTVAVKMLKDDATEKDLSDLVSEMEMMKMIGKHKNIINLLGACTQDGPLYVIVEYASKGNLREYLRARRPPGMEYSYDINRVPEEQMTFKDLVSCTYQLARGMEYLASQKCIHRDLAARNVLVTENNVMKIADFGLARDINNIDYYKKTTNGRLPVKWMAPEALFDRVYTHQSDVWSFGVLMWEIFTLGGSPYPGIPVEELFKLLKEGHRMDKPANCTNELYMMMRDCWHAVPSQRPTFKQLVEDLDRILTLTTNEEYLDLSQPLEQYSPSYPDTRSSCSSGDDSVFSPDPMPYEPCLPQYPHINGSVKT
Chain of Mast/stem cell growth factor receptor Kit (P10721 whole entry): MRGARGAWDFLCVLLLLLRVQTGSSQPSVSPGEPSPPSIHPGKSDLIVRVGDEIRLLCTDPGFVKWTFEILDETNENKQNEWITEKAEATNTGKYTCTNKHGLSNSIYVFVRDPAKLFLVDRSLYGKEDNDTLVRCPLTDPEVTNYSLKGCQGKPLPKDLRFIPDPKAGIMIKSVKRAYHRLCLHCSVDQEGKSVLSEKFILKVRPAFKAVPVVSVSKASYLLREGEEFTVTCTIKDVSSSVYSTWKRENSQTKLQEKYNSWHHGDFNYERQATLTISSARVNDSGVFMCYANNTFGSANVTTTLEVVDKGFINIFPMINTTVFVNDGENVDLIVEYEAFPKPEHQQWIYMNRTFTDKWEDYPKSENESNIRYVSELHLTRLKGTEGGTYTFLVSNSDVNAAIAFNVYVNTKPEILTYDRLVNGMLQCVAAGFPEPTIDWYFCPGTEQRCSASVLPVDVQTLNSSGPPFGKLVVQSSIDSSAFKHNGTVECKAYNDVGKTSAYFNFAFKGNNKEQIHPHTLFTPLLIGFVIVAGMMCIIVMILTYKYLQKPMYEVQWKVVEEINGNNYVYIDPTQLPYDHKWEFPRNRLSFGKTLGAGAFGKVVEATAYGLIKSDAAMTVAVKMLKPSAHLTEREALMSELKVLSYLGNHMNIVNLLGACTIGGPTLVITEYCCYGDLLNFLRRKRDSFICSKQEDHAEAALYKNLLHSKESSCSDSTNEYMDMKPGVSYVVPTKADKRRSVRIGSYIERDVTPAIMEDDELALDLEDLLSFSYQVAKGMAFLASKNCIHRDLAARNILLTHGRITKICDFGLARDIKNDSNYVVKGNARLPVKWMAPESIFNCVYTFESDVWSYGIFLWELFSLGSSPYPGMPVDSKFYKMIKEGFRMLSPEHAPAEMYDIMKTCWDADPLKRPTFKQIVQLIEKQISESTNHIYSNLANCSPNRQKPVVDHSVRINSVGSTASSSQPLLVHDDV

In general, IC50 refers to the concentration that gives 50% inhibition. In general, solubility refers to the dissolved amount per volume that the medium holds. `C[C@@H](Oc1ccc2ncc(C3CC3C(N)=O)cc2c1)c1c(Cl)ccc(F)c1Cl` (some centres undefined): the half-inhibitory concentration (IC50) is 41 µM in [1]; greater than 1 µM in the data set on T47D; 0.093 µM with MKN-45; greater than 50 µM in data set [3]; greater than 1 µM with CAPAN-1; 0.3 µM with HUVEC [4]. Also, the IC50 in data set [5] is greater than 50 µM; in [6], 15 µM; in data set [7], greater than 50 µM; in [8] it was greater than 50 µM; on Ephrin type-A receptor 2, 5.2 µM; in the data set on HUVEC [9], 9.9 µM. The IC50 is greater than 1 µM in the data set on CWR22R; greater than 50 µM in data set [10]; 22 µM at Aurora kinase A; greater than 1 µM in the data set with MCF7; greater than 50 µM at Insulin receptor; 12 µM in data set [11]. Also, the concentration for half-maximal inhibition (IC50) was 25 µM in data set [12]; 6.7 µM in the data set on HUVEC [13]; greater than 1 µM with NCI-H460; greater than 1 µM in the data set on HCT-116; greater than 1 µM in the data set with PC-3. Moreover, the concentration in solution in data set [2] (solubility) was 345 µg/mL (≈ 823 µM).
